According to PubChem BioAssay:
Records with an inconclusive call do not appear.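 How the source made its calls, unless noted: active means viability increase at or above a cutoff of the median across tested compounds plus 3 SD (cut at about 8.5% in these data, passing the limit was not always enough); inconclusive means some gains above the cutoff, reason not given; inactive means the rest.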

Experiments:
[1] = S. cerevisiae growth inhibition in permissive medium (OD615), pilot counter-assay for S. cerevisiae lifespan shortening project, permissive growth control (AID 705;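 active means growth inhibition above 25% in both replicates, a cutoff set 3 SD above the mean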); settings: OD615, 24 h, at 10 µM, stronger effect = higher value
Method in brief: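 assay system = Saccharomyces cerevisiae strain carrying genetically modified DeaD replicative-lifespan system | technique = absorbance (optical density) at 615 nm | buffer or medium = permissive raffinose/galactose medium | timing = cells pre-grown 4 h, then 24 h compound exposure, 30 °C humidified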

[2] = S. cerevisiae growth inhibition in restrictive medium, OD615, pilot screen, restrictive growth control, yeast lifespan reduction project (AID 706;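 active means growth inhibition above a set limit, 3 SD over mean compound inhibition, in both replicates, cut at about 43% in these data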;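 further: modified DeaD lifespan yeast strain shifted to restrictive glucose medium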); settings: OD615, 48 h, at 10 µM, stronger effect = higher value
Method in brief: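 System: modified S. cerevisiae. Buffer or medium: CSMM-D glucose medium. Incubation: 4 h pre-growth plus 48 h compound exposure, 30 °C. Detection: absorbance (optical density) measured at 615 nm.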

[3] = doxorubicin toxicity protection in MRP-1 cells – H69AR cells, CellTiter-Glo, duplicate, MRP-1 activator project, pilot screen (AID 807); settings: H69AR viability with doxorubicin, CellTiter-Glo luminescence; at 10 µM; stronger effect = higher value;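 further: compound pretreatment 18-22 h then 72 h combined with doxorubicin; 0% = doxorubicin alone and 100% = vehicle without doxorubicin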
[4] = viability of HCT116 without oncogenic beta-catenin – human colon tumor cells, pilot screen (AID 823;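 active means cell viability at or below a set limit in both duplicate runs, the limit being the all-compound median minus 4 SD, cut at about 23% in these data, passing the limit was not always enough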;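 further: 0% = wells killed by 20 µM Hyamine and 100% = untreated DMSO cell wells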); settings: HCT116 beta-catenin knockout viability, CellTiter-Glo, 60 h; at 10 µM; stronger effect = lower value
[5] = viability of PTEN-null HCT116 cells – cell-based, HCT116 clonal line, CellTiter-Glo, pilot screen (AID 824;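 active means viability at or below 27.92% in each of two runs, the all-compound median minus 4 SD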;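 further: 0% = 20 µM Hyamine control and 100% = vehicle cell control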); settings: HCT116 PTEN-deleted viability, 60 h, at 10 µM, stronger effect = lower value
[6] = RAM pathway blockade in budding yeast – dse1pr::URA3 reporter, 5-FOA selection, pilot screen (AID 869;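 active means inhibition over a set limit, the all-compound mean plus 3 SD, in both replicate runs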;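 further: 0% = DMSO wells with no growth and 100% = 10 µM 1-NA-PP1 with full growth; RAM network block rescues cells from 5-FOA so hits raise OD615 growth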); settings: S. cerevisiae dse1pr::URA3 5-FOA growth, OD615, 2 d; at 10 µM; stronger effect = higher value; strain carries analog-sensitive mutant Cbk1 kinase
[7] = RAM signaling pathway blockade in yeast – S. cerevisiae, Pdr1DBD-CYC8 efflux-inhibited sensitized strain, primary screen (AID 1298;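 active means RAM network inhibition above 8.4% in each of two replicates, 3 SD over the compound average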;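 further: 0% = DMSO untreated cells without growth and 100% = 10 µM 1-NA-PP1 full growth; higher means more yeast growth rescued from 5-FOA killing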); settings: S. cerevisiae cbk1-as DSE1-URA3 strain, 5-FOA growth OD615, 2 d; at 50 µM; stronger effect = higher value

O=C(C(Cc1ccccc1)n1cccc1)N1CCc2ccccc21 (stereo not given)
inactive: growth inhibition [1] -16.3% | growth inhibition [2] -9.65% | viability increase [3] -3.05% | viability [4] 81.2% | viability [5] 68.2% | inhibition [6] 2.29% | RAM network inhibition [7] 3.93%

CCN(CC)CC(O)COc1ccccc1C(=O)CCc1ccccc1 (stereo not given)
inactive: growth inhibition [1] -17.4% | growth inhibition [2] -14.3% | viability increase [3] -4.88% | viability [4] 73% | viability [5] 80.5% | inhibition [6] 0.58% | RAM network inhibition [7] 4.17%

CCOC(=O)Nc1ccccc1C(=O)N1CCOCC1
inactive: growth inhibition [1] -8.68% | growth inhibition [2] -2.7% | viability increase [3] -0.42% | viability [4] 97.5% | viability [5] 98% | inhibition [6] 1.89% | RAM network inhibition [7] 2.52%

CC1CCc2nn(CC(=O)NCCCN3CCCCC3)cc2C1 (stereo not given)
inactive: growth inhibition [1] -15.9% | growth inhibition [2] -10.3% | viability increase [3] -2.34% | viability [4] 105% | viability [5] 96.7% | inhibition [6] 1.18% | RAM network inhibition [7] 3.77%

CC(=O)COC(=O)c1cccc(N2C(=O)C3C4C=CC(C4)C3C2=O)c1 (stereo not given)
inactive: growth inhibition [1] -0.62% | growth inhibition [2] 8.06% | viability increase [3] -1.07% | viability [4] 105% | viability [5] 93.5% | inhibition [6] 1.27% | RAM network inhibition [7] 0.67%

Cc1nn(C)c(C)c1S(=O)(=O)N(CC(=O)Nc1nccs1)c1ccc(C(C)C)cc1
inactive: growth inhibition [1] -0.91% | growth inhibition [2] -7.29% | viability increase [3] -4.04% | viability [4] 99% | viability [5] 90.5% | inhibition [6] 2.3% | RAM network inhibition [7] 2.72%

CCCCNC(=O)Nc1ccc(Br)cn1
inactive: growth inhibition [1] -8.62% | growth inhibition [2] 4.73% | viability increase [3] -1.6% | viability [4] 97.6% | viability [5] 96% | inhibition [6] 0.485% | RAM network inhibition [7] 6.6%

COC(=O)C1=C(C)N(C)C(C)=C(C(=O)OC)C1c1ccccc1C
inactive: growth inhibition [1] -18.8% | growth inhibition [2] -21.1% | viability increase [3] -0.42% | viability [4] 94.6% | viability [5] 87.7% | inhibition [6] 0.365% | RAM network inhibition [7] 3.87%

Cc1cc(NC(=O)c2cc3n(n2)C(C(F)(F)F)CC(c2ccco2)N3)no1 (stereo not given)
inactive: growth inhibition [1] 5.72% | growth inhibition [2] 5.53% | viability increase [3] -0.69% | viability [4] 98.8% | viability [5] 94.6% | inhibition [6] 0.475% | RAM network inhibition [7] 1.13%

C/C=C/Cn1c(N(C)Cc2ccccc2)nc2c1c(=O)[nH]c(=O)n2C
inactive: growth inhibition [1] -17.4% | growth inhibition [2] -23.1% | viability increase [3] 0.04% | viability [4] 102% | viability [5] 87.6% | inhibition [6] 0.445% | RAM network inhibition [7] 3.49%

CCCN1CCN(C(=O)CCCn2c(C)c3cnn(-c4ccccc4)c(=O)c3c2C)CC1
inactive: growth inhibition [1] -10.1% | growth inhibition [2] -6.09% | viability increase [3] -2.94% | viability [4] 102% | viability [5] 105% | inhibition [6] -0.215% | RAM network inhibition [7] 3.77%

O=C(NCCCN1CCN(c2ccccc2F)CC1)C1CCC(=O)N1C1CCCC1 (stereo not given)
inactive: growth inhibition [1] -13% | growth inhibition [2] -1.25% | viability increase [3] -2.46% | viability [4] 102% | viability [5] 93.6% | inhibition [6] 1.08% | RAM network inhibition [7] 5.85%

NC(=O)C1(N2CCCCC2)CCN(S(=O)(=O)c2cc(Cl)ccc2Cl)CC1
inactive: growth inhibition [1] 4.2% | growth inhibition [2] 3.53% | viability increase [3] 0.74% | viability [4] 98.7% | viability [5] 91.1% | inhibition [6] 1.56% | RAM network inhibition [7] 6.42%

CC(=O)N1CC2(C)CN(C(C)=O)CC(C)(C1)C2=O
inactive: growth inhibition [1] -5.64% | growth inhibition [2] 2.83% | viability increase [3] -0.26% | viability [4] 101% | viability [5] 102% | inhibition [6] 1.9% | RAM network inhibition [7] -0.41%

Cc1cc(Nc2ccc3c(c2)OCCO3)n2nc(C)nc2n1
inactive: growth inhibition [1] -5.2% | growth inhibition [2] 11.4% | viability increase [3] -2.09% | viability [4] 106% | viability [5] 102% | inhibition [6] 2.84% | RAM network inhibition [7] 1.45%

O=C(CSc1ncnc2nc[nH]c12)N1CCOCC1
inactive: growth inhibition [1] -15.7% | growth inhibition [2] -14.4% | viability increase [3] -0.96% | viability [4] 86% | viability [5] 102% | inhibition [6] -0.435% | RAM network inhibition [7] 2.34%

CCNC(=O)COc1ccc2ccccc2c1
inactive: growth inhibition [1] -2.77% | growth inhibition [2] 3.62% | viability increase [3] 0.99% | viability [4] 97.4% | viability [5] 99.6% | inhibition [6] 1.06% | RAM network inhibition [7] 1.53%

Cc1ccc(C(=O)NCc2ccc3c(c2)OCO3)cc1N1CCCC1=O
inactive: growth inhibition [1] 5.69% | growth inhibition [2] 4.36% | viability increase [3] -1.36% | viability [4] 91.7% | viability [5] 98.2% | inhibition [6] 0.635% | RAM network inhibition [7] 4.17%

CCOC(=O)Cn1c(=O)oc2cc(S(=O)(=O)Nc3cccc(C)c3)ccc21
inactive: growth inhibition [1] -5.58% | growth inhibition [2] -22.1% | viability increase [3] -0.66% | viability [4] 65.5% | viability [5] 79% | inhibition [6] 1% | RAM network inhibition [7] 2.63%

Cc1c(C(=O)N2CCCc3ccccc32)sc2nc(-c3ccccc3)cn12
inactive: growth inhibition [1] -8.77% | growth inhibition [2] 0.195% | viability increase [3] -2.82% | viability [4] 65.9% | viability [5] 68.4% | inhibition [6] 2.46% | RAM network inhibition [7] 5.58%

CC(=O)c1ccc(-n2nncc2C(C)(C)C)cc1
inactive: growth inhibition [1] -3.02% | growth inhibition [2] -2.67% | viability increase [3] -0.85% | viability [4] 98.6% | viability [5] 99.5% | inhibition [6] 1.47% | RAM network inhibition [7] 0.78%

COc1ccc(C2CC(c3ccc(Cl)c(Cl)c3)Nc3nc(N)nn32)cc1 (stereo not given)
inactive: growth inhibition [1] -6.79% | growth inhibition [2] 12.7% | viability increase [3] -2.3% | viability [4] 75.4% | viability [5] 76.4% | inhibition [6] 2.52% | RAM network inhibition [7] 5.52%

CC(=O)Nc1nc2ccccc2n1CCN(C)C
inactive: growth inhibition [1] -5.31% | growth inhibition [2] -3.15% | viability increase [3] -0.15% | viability [4] 99.3% | viability [5] 103% | inhibition [6] 2.95% | RAM network inhibition [7] 7.04%

Cc1ccccc1Cn1c(=O)[nH]c2ccccc21
inactive: growth inhibition [1] -1.87% | growth inhibition [2] 4.58% | viability increase [3] 0.06% | viability [4] 96.5% | viability [5] 88.5% | inhibition [6] 1.9% | RAM network inhibition [7] 4.55%

Oc1c(/C=N/c2ncn[nH]2)ccc2ccccc12
inactive: growth inhibition [1] -9.29% | growth inhibition [2] -4.74% | viability increase [3] -0.29% | viability [4] 98.3% | viability [5] 101% | inhibition [6] -0.085% | RAM network inhibition [7] -1.12%

CCC(C)NC(=O)c1c(-c2cc(Cl)c(OC)c(Cl)c2)noc1C (stereo not given)
inactive: growth inhibition [1] -15% | growth inhibition [2] -11.9% | viability increase [3] 0.42% | viability [4] 96.7% | viability [5] 93% | inhibition [6] 0.895% | RAM network inhibition [7] 5.69%

O=C(Nc1ccccc1Cl)c1ccc(S(=O)(=O)N2CCOCC2)cc1
inactive: growth inhibition [1] -11.5% | growth inhibition [2] -7.41% | viability increase [3] -0.1% | viability [4] 111% | viability [5] 99.4% | inhibition [6] 0.585% | RAM network inhibition [7] 2.05%

CCOC(=O)C1C(c2cccc(Cl)c2Cl)NC(=O)NC1(O)C(F)(F)F (stereo not given)
inactive: growth inhibition [1] -5.62% | growth inhibition [2] -7.31% | viability increase [3] -2.19% | viability [4] 94.8% | viability [5] 96.9% | inhibition [6] 1.15% | RAM network inhibition [7] 7.71%

O=C(NCc1ccco1)c1nnc(Cc2ccc(F)cc2)o1
inactive: growth inhibition [1] -18.4% | growth inhibition [2] -12.9% | viability increase [3] -0.65% | viability [4] 105% | viability [5] 89.5% | inhibition [6] 1.21% | RAM network inhibition [7] 4.79%

CCC(C)NS(=O)(=O)c1ccc(NC(=O)c2c(-c3ccccc3)noc2C)cc1 (stereo not given)
inactive: growth inhibition [1] -6.46% | growth inhibition [2] -11% | viability increase [3] -0.12% | viability [4] 86.3% | viability [5] 71.1% | inhibition [6] 0.48% | RAM network inhibition [7] 5.94%

COc1ccc(C2(C(F)(F)F)NC(=O)N(C)C(=O)N2C)cc1 (stereo not given)
inactive: growth inhibition [1] -14.7% | growth inhibition [2] -19.5% | viability increase [3] -0.46% | viability [4] 99% | viability [5] 101% | inhibition [6] 1.11% | RAM network inhibition [7] 2.74%

CCOC(=O)N1CCC(N2CC34C=CC(O3)C(C(=O)Nc3ccc(C(C)C)cc3)C4C2=O)CC1 (stereo not given)
inactive: growth inhibition [1] 2.48% | growth inhibition [2] -7.2% | viability increase [3] 3.15% | viability [4] 102% | viability [5] 99.6% | inhibition [6] 0.27% | RAM network inhibition [7] -0.37%

Cn1c(NC(=O)c2ccc(F)c(F)c2)cc(=O)n(C)c1=O
inactive: growth inhibition [1] -2.93% | growth inhibition [2] -3.23% | viability increase [3] -1.64% | viability [4] 95.7% | viability [5] 93.4% | inhibition [6] 0.925% | RAM network inhibition [7] 0.81%

COc1ccc(S(=O)(=O)N2CCC(C(=O)N3CCc4ccccc4C3)CC2)cc1OC
inactive: growth inhibition [1] 1.07% | growth inhibition [2] 1.26% | viability increase [3] -2.24% | viability [4] 89.4% | viability [5] 87.6% | inhibition [6] -0.455% | RAM network inhibition [7] 5.37%

CCC(CC)C(=O)NCCc1cc2ccc(C)c(C)c2[nH]c1=O
inactive: growth inhibition [1] -14.2% | growth inhibition [2] -21.4% | viability increase [3] -1.66% | viability [4] 103% | viability [5] 96.6% | inhibition [6] 1.66% | RAM network inhibition [7] 2.56%
